Assay results taken from ChEMBL document CHEMBL2169822, “Discovery and optimization of 1,3,4-trisubstituted-pyrazolone derivatives as novel, potent, and nonsteroidal farnesoid X receptor (FXR) selective antagonists” (J Med Chem, 2012).
The source made the active and inactive calls. No cut-off for these calls is given here.

Key:
[1] = Agonist activity at GST tagged human recombinant FXRalphaLBD expressed in Escherichia coli BL21 cells assessed as SRC-1 co-activator association at 40 uM after 30 mins by HTRF assay; format: functional
In short: (§1)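 HTRF coactivator recruitment: 10 nM GST-human FXRαLBD (residues 238–473, E. coli BL21(DE3)), 0.83 nM anti-GST-Eu cryptate, 100 nM biotin-SRC1 peptide, 41.75 nM SA/XL665. Buffer was 50 mM Hepes pH 7.0, 125 mM KF, 0.125% CHAPS, 0.05% dry milk. Compound alone or with CDCA, 30 min at room temperature. Signal was 1000×(668/620 nm). Primary screen at 40 μM; IC50 as mean ± SE, three experiments.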

[2] = Antagonist activity at GST-tagged human recombinant FXRalphaLBD expressed in Escherichia coli BL21 cells assessed as inhibition of CDCA-induced SRC-1 co-activator association at 40 uM by HTRF assay; format: functional; in short: as §1
HEK-293T [3] = assay: Agonist activity at FXRalpha/RXRalpha expressed in HEK293T cells co-expressing GAL4 DBD after 18 hrs by luciferase based transactivation assay; format: functional, cell-based; details: Homo sapiens
In short: (§2)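 FXR transactivation in HEK293T cells transiently transfected with pcDNA3.1-FXRα, pcDNA3.1-RXRα, pGL3-FXRE-Luc and pRL-SV40 Renilla vector. Medium was replaced 6 h after transfection with medium holding compound at varied concentrations, with or without 20 μM CDCA, for 18 h. Read-out was dual-luciferase. Three independent experiments.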

[4] = (§3) Antagonist activity at GST-tagged human recombinant FXRalphaLBD expressed in Escherichia coli BL21 cells assessed as inhibition of CDCA-induced SRC-1 co-activator association by HTRF assay; format: functional; in short: as §1
[5] = Agonist activity at GST tagged human recombinant FXRalphaLBD expressed in Escherichia coli BL21 cells assessed as SRC-1 co-activator association after 30 mins by HTRF assay; format: functional; details: BL21, 0.5 h
In short: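 Human FXRα LBD (residues 238–473) expressed as GST fusion in E. coli BL21(DE3) (IPTG 0.2 mM, 20 °C 6 h), purified on glutathione resin then Superdex 75. 10 nM GST-FXRαLBD incubated with 0.83 nM anti-GST-Eu cryptate, 100 nM biotin-SRC1 peptide and 41.75 nM SA/XL665 in 50 mM Hepes pH 7.0, 125 mM KF, 0.125% CHAPS, 0.05% dry milk, 30 min room temperature. Signal read as 1000×(668/620 nm). Primary screen at 40 μM.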

HEK-293T [6] = assay: Antagonist activity at FXRalpha/RXRalpha expressed in HEK293T cells co-expressing GAL4 DBD assessed as inhibition of CDCA-induced transactivation at 50 uM after 18 hrs by luciferase reporter gene assay; format: functional, cell-based; details: Homo sapiens; in short: as §2
Mus musculus [7] = assay: Reduction of hepatic cholesterol level in cholesterol-fed C57BL/6 mouse at 100 mg/kg, po after 10 days; format: functional; parameters: scale not given: the % may be the effect or the level left
In short: (§4)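 Male C57BL/6 mice, 8–12 weeks old, were randomized into five groups of nine. Control mice had ground chow; the other groups had chow with 2% cholesterol. Compound (50 or 100 mg/kg) or reference (100 mg/kg) was suspended in 0.5% CMC-Na and given by oral gavage; control and vehicle mice got 0.5% CMC-Na. Serum and hepatic triglyceride and total cholesterol were measured.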

Mus musculus [8] = assay: Reduction of serum triglyceride level in cholesterol-fed C57BL/6 mouse at 100 mg/kg, po after 10 days; format: functional; parameters: scale not given: the % may be the effect or the level left; in short: as §4
Mus musculus [9] = assay: Reduction of hepatic triglyceride level in cholesterol-fed C57BL/6 mouse at 100 mg/kg, po after 10 days; format: functional; parameters: scale not given: the % may be the effect or the level left; in short: as §4
BL21 = assay: as §3; format: functional; in short: as §1

| Compound | Activity [1] [%] | inhibition at 40 µM [2] [%] | further results |
| --- | --- | --- | --- |
| CC1=NN(c2cccc([N+](=O)[O-])c2)C(=O)/C1=C\c1ccc(C)s1 | <5 | < 5 |  |
| COc1cc(/C=C2\C(=O)N(c3cccc([N+](=O)[O-])c3)N=C2C(C)C)ccc1O | <5 | 26.4 |  |
| CC1=NN(c2cccc(C(=O)O)c2)C(=O)/C1=C\C=C\c1ccccc1 | <5 | 32.1 |  |
| CCOc1ccc(/C=C2\C(=O)N(c3cccc(C(F)(F)F)c3)N=C2C)cc1OC | <5 | < 5 |  |
| CC1=NN(c2cccc(C(=O)O)c2)C(=O)/C1=C\c1ccc(O)c(O)c1 | <5 | 17.4 |  |
| CCOc1ccc(/C=C2\C(=O)N(c3cc(C(F)(F)F)cc(C(F)(F)F)c3)N=C2C)cc1OC | <5 | < 5 |  |
| COc1cc(/C=C2\C(=O)N(c3cccc(C(=O)OC(C)C)c3)N=C2C)ccc1O | <5 | 29.9 |  |
| CCOc1ccc(/C=C2\C(=O)N(c3ccccc3F)N=C2C)cc1OC | <5 | 5.5 |  |
| COc1cc(/C=C2\C(=O)N(c3cccc(C(=O)O)c3)N=C2C)ccc1OCc1ccccc1 | <5 | 57.5 | Activity (HEK-293T [3]): inactive; IC50 [4]: 33.8 µM |
| CCOc1ccc(/C=C2\C(=O)N(c3ccc(C(C)C)cc3)N=C2C)cc1OC | <5 | 7.7 |  |
| COc1cc(/C=C2\C(=O)N(c3cccc(C(=O)O)c3)N=C2C)ccc1O | 6.4 | < 5 |  |
| CC1=NN(c2ccccc2)C(=O)/C1=C\c1ccccc1 | <5 | 23.1 |  |
| CCOc1ccc(/C=C2\C(=O)N(c3cc(Cl)cc(Cl)c3)N=C2C)cc1OC | <5 | < 5 |  |
| CCOc1ccc(/C=C2\C(=O)N(c3cccc([N+](=O)[O-])c3)N=C2C)cc1OC | 29.2 | < 5 |  |
| CCOc1ccc(/C=C2\C(=O)N(c3c(F)c(F)c(F)c(F)c3F)N=C2C)cc1OC | <5 | 43.6 | Activity (HEK-293T [3]): inactive; IC50 [4]: 82.2 µM |
| CCOc1ccc(/C=C2\C(=O)N(c3cccc(C(=O)O)c3)N=C2C)cc1OC | 9 | 48.5 | IC50 [4]: 69 µM |
| CCCCCOc1ccc(/C=C2\C(=O)N(c3cccc(C(=O)O)c3)N=C2C)cc1OC | <5 | 55.4 | Activity (HEK-293T [3]): inactive; IC50 [4]: 39.2 µM |
| COc1ccc(/C=C2\C(=O)N(c3cccc([N+](=O)[O-])c3)N=C2C)c2ccccc12 | <5 | 22.7 |  |
| CC1=NN(c2ccccc2)C(=O)/C1=C\c1ccc(Br)cc1 | <5 | 72.6 | Activity (HEK-293T [3]): inactive; IC50 [4]: 9.93 µM |
| CCOc1ccc(/C=C2\C(=O)N(c3ccc([N+](=O)[O-])cc3)N=C2C)cc1OC | 12.7 | 14.8 |  |
| COc1cc(/C=C2\C(=O)N(c3cccc(C(=O)O)c3)N=C2C)ccc1OC(C)C | <5 | < 5 |  |
| CCOc1ccc(/C=C2\C(=O)N(c3ccc(C(F)(F)F)cc3)N=C2C)cc1OC | <5 | 9.5 |  |
| C[C@H](CCC(=O)O)[C@H]1CC[C@H]2[C@@H]3[C@H](O)C[C@@H]4C[C@H](O)CC[C@]4(C)[C@H]3CC[C@]12C [CHENODIOL] |  |  | EC50 [5]: 12.5 µM |
| C/C=C1\C(=O)C[C@H]2[C@@H]3CCC4=CC(=O)CC[C@]4(C)[C@H]3CC[C@]12C [GUGGULSTERONE] |  |  | inhibition (HEK-293T [6]): Active; Activity (Mus musculus [7]): 26.3%; Activity (Mus musculus [8]): 53.7%; Activity (Mus musculus [9]): 45.1%; IC50 [4]: 89.4 µM; inhibition (BL21): Dose-dependent effect |
| CC1=NN(c2ccc([N+](=O)[O-])cc2)C(=O)/C1=C(/C)c1ccc(Cl)cc1 | <5 | 16.8 |  |
| CCOC(=O)c1cccc(N2N=C(C)/C(=C/c3ccc(OCC)c(OC)c3)C2=O)c1 | <5 | 9.4 |  |
| CCOc1ccc(/C=C2\C(=O)N(c3ccc(Cl)c(Cl)c3)N=C2C)cc1OC | <5 | 7.3 |  |
